Hits are enriched below; roughly 3.4% of the tested compounds scored in any of these assays.
SIRT5 inh = inhibitors of human sirtuin-5 desuccinylase | 330,000 compounds, 1.1% hits | Q9NXA8 | Purified SirT5, succinyl-peptide AMC, trypsin-coupled fluorescence | inhibition, % at 15 µM; in the data active = inhibition above about 15%; inconclusive = no clear call, values can overlap the other calls
S100A4 inh HTS = inhibitors of human S100A4 binding to myosin IIA peptide; P26447; S100A4/TAMRA-MyoIIA peptide fluorescence polarization; inhibition, % at 10.7 µM; 360,000 compounds, 0.14% hits; AID 652163;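 active = mean inhibition of at least 70% across replicates, with every replicate also reaching that level; inconclusive = mean inhibition reaches 70% but some replicates fall short; inactive = mean inhibition below 70%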
Target sequence (P26447 whole entry, looked up): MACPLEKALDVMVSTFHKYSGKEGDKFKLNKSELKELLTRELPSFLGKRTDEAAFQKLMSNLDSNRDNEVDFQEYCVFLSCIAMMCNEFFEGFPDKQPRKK
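Material: S100A4 monomer (human). Medium: Calcium-containing HEPES buffer, pH 7.2. Probe or stimulus: labelled myosin peptide probe, 5 nM. Compound dosing: one concentration per compound. Timing: polarization read 5 min after assay mix addition, stable 5–60 min. Benchmarks: DMSO as neutral control, TFP as positive control.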
ERAP1 HTS inh = ERAP1 (human) enzyme inhibition; Q9NZ08; recombinant ERAP1, Leu-AMC fluorescence, 60 min; inhibition, % at 10.7 µM; 340,000 compounds, 0.15% hits;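 active = mean replicate inhibition of at least 30%, or all replicates individually reaching that 30% level; inactive = mean below 30% and not every replicate reaching it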
MLL AF4-AF9 inh = blocks AF4 peptide binding to human AF9. P42568. AlphaScreen, biotin-AF4 peptide binding to FLAG-AF9. inhibition, % at 10 µM. 350,000 compounds, 0.47% hits. AID 651704;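 active = every replicate reaching a set inhibition limit, whatever the replicate mean, cut at about 25% in these data; inconclusive = mean inhibition reaches that limit but some replicates miss it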
Target sequence (P42568 whole entry, looked up): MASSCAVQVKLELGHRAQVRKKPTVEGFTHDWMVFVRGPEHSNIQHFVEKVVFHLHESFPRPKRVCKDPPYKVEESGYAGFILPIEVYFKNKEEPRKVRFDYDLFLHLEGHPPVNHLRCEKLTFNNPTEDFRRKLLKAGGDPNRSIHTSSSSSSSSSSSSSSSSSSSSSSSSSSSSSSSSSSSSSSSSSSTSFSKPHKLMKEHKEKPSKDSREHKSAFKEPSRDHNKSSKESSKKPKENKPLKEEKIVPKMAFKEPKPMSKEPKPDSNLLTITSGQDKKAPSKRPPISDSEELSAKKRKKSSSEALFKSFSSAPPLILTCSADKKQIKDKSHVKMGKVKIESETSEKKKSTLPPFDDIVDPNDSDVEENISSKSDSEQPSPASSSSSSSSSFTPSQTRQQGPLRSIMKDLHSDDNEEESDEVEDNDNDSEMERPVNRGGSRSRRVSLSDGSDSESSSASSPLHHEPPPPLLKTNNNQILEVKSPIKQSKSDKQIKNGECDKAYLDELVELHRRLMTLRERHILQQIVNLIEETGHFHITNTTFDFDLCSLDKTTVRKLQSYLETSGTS
E-selectin induc = E-selectin induction on HUVECs; activation, % at 7.58 µM; 260,000 compounds, 0.37% hits; HUVEC E-selectin immunofluorescence imaging; normalized: neutral wells 0, TNF-alpha wells 100; P16581;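 active = mean E-selectin-positive cell signal at least 10% of the positive control, reached in at least 60% of replicates, without over 20% cell loss; inconclusive = no rule given, readout overlaps actives, possibly toxicity-flagged; inactive = the rest, including those meeting only one limit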
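System: HUVEC / Compound: single concentration / Signal: immunofluorescence imaging / Read-out: percent E-selectin-positive cells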
Ecoli rRNA inh = inhibits bacterial ribosomal RNA function over humanized ribosomes. E. coli WT GFP vs humanized-ribosome RFP mutants, fluorescence, 24 h; hits give low values; DMSO median 0, no signal -100. GFP signal change (wild-type ribosome), % (concentration not given with the values). 350,000 compounds, 1.6% hits. AID 720706;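 active = significant combined selectivity score with lowered wild-type GFP, culture density cut under 30%, mutant RFP and density less affected; inactive = any of these conditions unmet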
AID977621 = growth inhibition of wild-type GFP E. coli, dose response, H69 mutant RFP, cherry-pick. shares compounds with Ecoli rRNA inh. E. coli wild-type GFP strain growth, fluorescence, 24 h. activity change, negative = inhibition at 50 µM. 1,900 tested, under 10 active;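 active = Wild-type ribosome reporter drop at least double the humanized mutant ribosome reporter drop, growth loss under a set limit; inconclusive = no clear call, values can overlap the other calls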;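 note: wild-type GFP and H69 mutant RFP strains grown together 50/50 in each well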
AID977628 = E. coli growth inhibition, wild-type GFP versus h24 humanized RFP strain, dose response, h24 mutant RFP vs wild-type GFP, cherry-pick; activity change, negative = inhibition at 50 µM; shares compounds with Ecoli rRNA inh; 1,900 tested, under 10 active; E. coli WT GFP strain growth, fluorescence, 24 h;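 active = compound lowering the normal-ribosome reporter at least twice as much as the humanized-ribosome reporter, growth loss under a set limit; inconclusive = no clear call, values can overlap the other calls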;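 note: wild-type GFP and h24 humanized RFP strains co-cultured 1 to 1 per well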
Numbers stand for hits; ! = repeats disagree.

`COc1ccc(NS(=O)(=O)c2cccc(C(=O)NNC(=O)CNC(=O)c3cccc(C)c3)c2)cc1` gave SIRT5 inh inactive, S100A4 inh HTS inactive, ERAP1 HTS inh inactive, MLL AF4-AF9 inh inactive, E-selectin induc inconclusive and Ecoli rRNA inh inactive.
Screening C[C@@H]1CCCCO[C@H](CN(C)C(=O)NC2CCCCC2)[C@@H](C)CN([C@H](C)CO)C(=O)c2cc(NC(=O)C3CCCCC3)ccc2O1 returned SIRT5 inh inactive, S100A4 inh HTS inactive, ERAP1 HTS inh inactive, MLL AF4-AF9 inh inactive, E-selectin induc inactive and Ecoli rRNA inh inactive.
Screening COc1cc(O)c(C(CCN2CCCC2)c2ccc3c(c2)OCO3)c(OC)c1 (centres undefined) returned SIRT5 inh inactive, S100A4 inh HTS inactive, ERAP1 HTS inh inactive, MLL AF4-AF9 inh inactive, E-selectin induc inactive and Ecoli rRNA inh inactive.
Screening CC(=O)c1cccc(NC(=O)COC(=O)CCC(=O)c2ccc(F)cc2)c1 returned SIRT5 inh inactive, S100A4 inh HTS inactive, ERAP1 HTS inh inactive, MLL AF4-AF9 inh inactive, E-selectin induc inactive, Ecoli rRNA inh -17.1 and AID977621 inactive.
For O=C(c1ccncc1)N1C[C@H]2[C@@H](c3ccccc31)[C@H](CO)N2C(=O)c1ccncc1 the results were SIRT5 inh inactive, S100A4 inh HTS inactive, ERAP1 HTS inh inactive, MLL AF4-AF9 inh inactive, E-selectin induc inactive and Ecoli rRNA inh inactive.
`CC(=O)c1ccc(N2CCN(C(=O)C3CCN(S(=O)(=O)c4ccc5c(c4)CC(C)N5C(C)=O)CC3)CC2)cc1` (centres undefined) gave SIRT5 inh inactive, S100A4 inh HTS inactive, ERAP1 HTS inh inactive, MLL AF4-AF9 inh inactive, Ecoli rRNA inh -19 and AID977621 inactive.
Screening COc1cccc(CNC(=O)[C@H]2[C@H](CO)[C@H]3Cn4c(cccc4=O)[C@@H]2N3C(=O)C2CCCCC2)c1 returned SIRT5 inh inactive, S100A4 inh HTS inactive, ERAP1 HTS inh inactive, MLL AF4-AF9 inh inactive, E-selectin induc inactive and Ecoli rRNA inh inactive.
Screening O=C(c1ccccc1)N(c1ccccc1)c1nccc2ccccc12 returned S100A4 inh HTS inactive, MLL AF4-AF9 inh inactive, E-selectin induc inactive, Ecoli rRNA inh -28.0 and AID977621 inactive.
`C=CCn1c(SCC(=O)N2CCCC2=O)nc2sc(CC)cc2c1=O` gave SIRT5 inh inactive, S100A4 inh HTS inactive, ERAP1 HTS inh inactive, MLL AF4-AF9 inh inactive, Ecoli rRNA inh -23, AID977621 inactive and AID977628 inconclusive.
CCOC(=O)c1sc(NC(=O)CSc2ncccn2)nc1C was read as SIRT5 inh inactive, S100A4 inh HTS inactive, ERAP1 HTS inh inactive, MLL AF4-AF9 inh inactive, E-selectin induc inactive and Ecoli rRNA inh inactive.
For OCCN(Cc1ccccc1)Cc1ccc(F)c(F)c1 the results were SIRT5 inh inactive, S100A4 inh HTS inactive, ERAP1 HTS inh inactive, MLL AF4-AF9 inh inactive, Ecoli rRNA inh -23.3, AID977621 inactive and AID977628 inactive.
COc1ccc(NC(=O)c2ccc(-c3ccc([N+](=O)[O-])cc3)o2)cc1 was read as SIRT5 inh inactive, S100A4 inh HTS inactive, MLL AF4-AF9 inh inactive, E-selectin induc inactive, Ecoli rRNA inh -26.2 and AID977628 inconclusive.
For C[C@H](CO)N1C[C@H](C)[C@@H](CN(C)C(=O)Cc2ccccc2)OCCCC[C@H](C)Oc2ccc(N(C)C)cc2C1=O the results were SIRT5 inh inactive, S100A4 inh HTS inactive, ERAP1 HTS inh inactive, MLL AF4-AF9 inh inactive, E-selectin induc inactive and Ecoli rRNA inh inactive.
For COc1cc(C(=O)NCCc2c[nH]c3ccccc23)ccc1OCc1c(C)noc1C the results were SIRT5 inh inactive, S100A4 inh HTS inactive, ERAP1 HTS inh inactive, MLL AF4-AF9 inh inactive, E-selectin induc inactive, Ecoli rRNA inh -38, AID977621 inactive and AID977628 inconclusive.
`CC1CCC(C(C)C)C(OC(=O)Cn2c(-c3ccc(Br)cc3)[n+](C)c3ccccc32)C1` (centres undefined) gave SIRT5 inh inactive, S100A4 inh HTS inactive, ERAP1 HTS inh inactive, MLL AF4-AF9 inh inactive, E-selectin induc inactive and Ecoli rRNA inh inactive.
CCOc1ccccc1N1CCN(Cc2cn[nH]c2-c2ccc(F)cc2)CC1 was read as SIRT5 inh inactive, S100A4 inh HTS inactive, ERAP1 HTS inh inactive, MLL AF4-AF9 inh inactive, E-selectin induc inactive, Ecoli rRNA inh -19 and AID977621 inactive.
`c1ccc(-c2nc(-c3cccnc3)cs2)cc1` gave SIRT5 inh inactive, S100A4 inh HTS inactive, ERAP1 HTS inh inactive, MLL AF4-AF9 inh inactive, Ecoli rRNA inh -24 and AID977621 inconclusive.
For COc1cc(NC(=O)CSc2nnc(-c3cc(C)on3)o2)cc(OC)c1 the results were SIRT5 inh inactive, S100A4 inh HTS inactive, ERAP1 HTS inh inactive, MLL AF4-AF9 inh inactive and Ecoli rRNA inh inactive.
`COc1ccc(-c2nc(C)ncc2-c2ccc(Cl)cc2)c(O)c1` gave SIRT5 inh inactive, S100A4 inh HTS inactive, ERAP1 HTS inh inactive, MLL AF4-AF9 inh inactive, E-selectin induc inactive and Ecoli rRNA inh inactive.
Screening C(=C\c1ccc(C2[C@H]3CNC[C@@H]2N3Cc2nccs2)cc1)/c1ccccc1 (some centres undefined) returned SIRT5 inh inactive, S100A4 inh HTS inactive, ERAP1 HTS inh inactive, MLL AF4-AF9 inh inactive, E-selectin induc inactive, Ecoli rRNA inh -21! and AID977628 inconclusive.
COc1ccccc1NC(=O)CSc1nccn1Cc1ccc(F)cc1 was read as SIRT5 inh inactive, S100A4 inh HTS inactive, ERAP1 HTS inh inactive, MLL AF4-AF9 inh inactive, E-selectin induc inactive, Ecoli rRNA inh -23.6 and AID977621 inactive.
`CC(=O)N1c2c(cc(Br)cc2S(=O)(=O)N2CCCCC2)CC1C` (centres undefined) gave SIRT5 inh inactive, S100A4 inh HTS inactive, ERAP1 HTS inh inactive, MLL AF4-AF9 inh inactive, E-selectin induc inactive, Ecoli rRNA inh -19 and AID977628 inactive.
Screening COc1ccc2c3c(n(C)c2c1)[C@H](CO)N(C(=O)C1CC1)CC31CN(C(=O)CN(C)C)C1 returned SIRT5 inh inactive, S100A4 inh HTS inactive, ERAP1 HTS inh inactive, MLL AF4-AF9 inh inactive, E-selectin induc inactive and Ecoli rRNA inh inactive.
`Cc1noc(C)c1S(=O)(=O)Nc1ccc2c(c1)C(=O)N([C@H](C)CO)C[C@H](C)[C@H](CN(C)Cc1ccc(C(F)(F)F)cc1)OCCCC[C@@H](C)O2` gave SIRT5 inh inactive, S100A4 inh HTS inactive, ERAP1 HTS inh inactive, MLL AF4-AF9 inh inactive, E-selectin induc inactive and Ecoli rRNA inh inactive.

Screening data (PubChem BioAssay)
